Source: PubChem BioAssay
Cneo AK release – Cryptococcus neoformans lysis via adenylate kinase release; C. neoformans lysis, adenylate kinase release luminescence, 4 h; normalised: neutral wells 0, clomiphene wells 100; lysis activity, % at 15 µM; 0.2% of 360,000 active; AID 651654;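 active = mean lysis activity across replicates of at least 80%, whatever share of replicates individually reach that level; inactive = mean lysis activity below 80%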
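Material – Cryptococcus neoformans yeast cells · Quantity – 5 × 10^6 yeast cells/mL · Buffer or medium – YPD medium · Compound – single dose · Timing – 4 h static compound exposure, 37 °C, read 1 h post-reagent · Signal – adenylate kinase release luminescence · Read-out basis – lysis from increased AK signal · Benchmarks – Clomiphene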
MT1-MMP act inh – inhibitors of human MT1-MMP activation; AID 651647; P50281; 0.061% of 360,000 active; GFP/RFP ratio change, % at 20 µM; HT1080 RFP-PRO-GFP cells, GFP/RFP ratio fluorescence, overnight; percent of plate control window, DMSO zero;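 active = GFP/RFP ratio change of at least 30% with cell ATP level not reduced by more than half and red fluorescence within 50% of control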
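Read-out: GFP/RFP fluorescence ratio; Test system: RFP-PRO-GFP reporter HT1080 cells; Compound dosing: single-point 20 µM compound, 1% DMSO; Times: overnight compound exposure at 37 °C.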
DAGLB inh – diacylglycerol lipase beta (human) inhibition; Q8NCG7; HEK293T DAGLB membrane lysate, EnzChek fluorogenic substrate; inhibition, % at 5.17 µM; 0.059% of 340,000 active; AID 504411; in the data active = inhibition above about 34%;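 also: 0% = enzyme with vehicle and 100% = wells lacking enzyme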
Target sequence (Q8NCG7 whole entry, looked up): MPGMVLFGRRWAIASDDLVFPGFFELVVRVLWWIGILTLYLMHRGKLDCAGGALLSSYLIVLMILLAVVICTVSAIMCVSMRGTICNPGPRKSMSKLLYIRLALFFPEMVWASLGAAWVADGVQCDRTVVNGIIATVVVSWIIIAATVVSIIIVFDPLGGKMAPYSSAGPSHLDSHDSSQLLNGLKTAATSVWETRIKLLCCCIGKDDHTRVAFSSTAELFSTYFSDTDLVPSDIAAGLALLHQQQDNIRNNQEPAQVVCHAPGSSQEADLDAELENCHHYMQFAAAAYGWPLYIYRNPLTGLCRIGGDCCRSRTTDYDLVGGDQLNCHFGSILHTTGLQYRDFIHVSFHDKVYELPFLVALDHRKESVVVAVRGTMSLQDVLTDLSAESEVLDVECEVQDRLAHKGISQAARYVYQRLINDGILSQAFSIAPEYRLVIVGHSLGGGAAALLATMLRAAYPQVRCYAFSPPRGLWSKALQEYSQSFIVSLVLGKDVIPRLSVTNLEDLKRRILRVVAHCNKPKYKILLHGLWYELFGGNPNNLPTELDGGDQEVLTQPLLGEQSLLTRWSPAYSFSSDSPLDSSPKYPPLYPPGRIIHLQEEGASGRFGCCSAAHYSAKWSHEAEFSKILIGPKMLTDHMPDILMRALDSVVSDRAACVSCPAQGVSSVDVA
iPSC survival up – enhancers of human iPSC single-cell survival; hiPSC single-cell survival, ATPlite luminescence; 100% = ROCK inhibitor wells, 0% = DMSO; survival enhancement, % at 20 µM; 0.044% of 360,000 active; AID 602274; in the data active = survival enhancement above about 18%;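 also: cells exposed to compounds for 16 hours before the ATP read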
SKN-1 block – inhibitors of C. elegans SKN-1; C. elegans VP596 Pgst-4::GFP/RFP ratio, acrylamide-induced, 24 h; 0.49% of 360,000 active; inhibition, % at 21.8 µM;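 active = interference check ratio from 0.5 to 1.5 plus GFP to RFP signal ratio inhibition reaching or exceeding a fixed threshold, cut at about 30% in these data, passing the limit was not always enough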
Ecoli rRNA inh – inhibits bacterial ribosomal RNA function over humanized ribosomes; E. coli WT GFP vs humanized-ribosome RFP mutants, fluorescence, 24 h; active compounds read low; DMSO median 0, no signal -100; GFP signal change (wild-type ribosome), % (test concentration not listed); 1.6% of 350,000 active; AID 720706;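 active = significant combined selectivity score with lowered wild-type GFP, culture density cut under 30%, mutant RFP and density less affected; inactive = any of these conditions unmet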
* marks the source's active call; other numbers are inactive results; · = no result shown. Only some compounds are listed: those with a hit (about 1.8% of all), similar ones and a draw of the others.

SMILES | Cneo AK release | MT1-MMP act inh | DAGLB inh | iPSC survival up | SKN-1 block | Ecoli rRNA inh
C[C@@H]1CN(C)C(=O)c2cccc(N)c2O[C@H]1CN(C)C(=O)OC(C)(C)C | · | · | · | · | · | 0.5
COc1ccccc1C(C[N+](=O)[O-])c1c(N)n(C)c(=O)n(C)c1=O (stereo not drawn) | 1.0 | 4.0 | · | -0.8 | 13.6 | -33.5*
Clc1ccc(-c2cn3cccnc3n2)cc1 | · | 0.5 | -1.2 | -3.3 | 30.7 | ·
CCOC(=O)C1CCCN(C(=O)c2ccc(OC(C)=O)cc2)C1 (stereo not drawn) | -1.5 | 1.5 | -1.6 | 0.2 | -17.3 | ·
C[C@@H]1CN([C@H](C)CO)C(=O)Cc2cc(NS(=O)(=O)c3ccc(Cl)cc3)ccc2O[C@H]1CN(C)Cc1ccc(C(=O)O)cc1 | · | · | · | · | · | 7.4
CO[C@@H]1CN(C)C(=O)c2cc(NC(=O)C3CCCC3)ccc2OC[C@@H](C)N(CCC(F)(F)F)C[C@@H]1C | 1.3 | · | · | · | · | -6.0
COc1ccc(-n2sc3c(c2=S)-c2cc(OC)ccc2NC3(C)C)cc1 | -3.7 | 1.8 | 3.8 | -0.4 | 40.5* | ·
O=C(C1CCN(S(=O)(=O)c2ccc(Cl)cc2)CC1)N1CCCCCCC1 | 0.4 | 1.6 | -0.7 | 0.5 | -10.9 | -2.3
CC(C)c1ccc(N(CC(=O)Nc2ccc(S(=O)(=O)N3CCOCC3)cc2)S(C)(=O)=O)cc1 | 4.1 | 3.6 | -2.7 | -2.1 | 40.0* | ·
Cc1ccc2c([N+](=O)[O-])cccc2n1 | · | -2.8 | 1.2 | 1.9 | -3.3 | ·
COc1ccc(CNc2nc(SCC(=O)NCc3ccco3)nc3ccccc23)cc1 | 1.4 | -6.5 | -0.5 | -2.8 | -6.3 | -30.8*
O=C(NC(c1ccc(-c2ccccc2)cc1)c1cnccn1)C1CCN(Cc2cccs2)CC1 (stereo not drawn) | -1.4 | 3.2 | · | -4.0 | 45.6* | 4.6
Cc1ccc(S(=O)(=O)NNC(=S)Nc2ccc(Cl)cc2)cc1 | · | 9.3 | 5.2 | 0.7 | -11.2 | -27.7*
C[C@@H]1CCCCO[C@@H](CN(C)Cc2ccncc2)[C@@H](C)CN([C@@H](C)CO)C(=O)c2cc(NC(=O)NC3CCCCC3)ccc2O1 | -2.5 | · | · | · | · | 1.7
C[C@@H]1CCCCO[C@H](CN(C)C(=O)Nc2cccc3ccccc23)[C@@H](C)CN([C@H](C)CO)C(=O)c2cc(NC(=O)Nc3cccc4ccccc34)ccc2O1 | -0.1 | · | · | · | · | 2.9
O=C(C1CCCC1)N1CC(=O)N2[C@H](CO)[C@@H](c3ccc(-c4cccnc4)cc3)[C@H]2C1 | · | · | · | · | · | 3.7
COc1ccc2c3c([nH]c2c1)[C@H](CO)N(C(=O)Nc1ccc(F)cc1)CC31CN(S(=O)(=O)c2cn(C)cn2)C1 | · | · | · | · | · | -0.9
Cc1cc(C(=O)c2ccc3ccccc3c2)c(C)o1 | 0.2 | 0.5 | · | -0.3 | 13.4 | -22.8*
CCCn1nc(NS(=O)(=O)c2ccccc2[N+](=O)[O-])c2cc3ccccc3nc21 | -4.1 | -1.2 | 4.5 | -0.3 | 2.6 | -20.9*
CCCCOC(=O)C1CN(c2ccccc2)N=C1C(C)=O (stereo not drawn) | · | 4.8 | -7.0 | -3.4 | 2.1 | -32.5*
CCOCC(=O)Nc1c(C(=O)Nc2ccc3c(c2)OCCO3)oc2ccccc12 | · | 4.0 | -4.4 | -0.7 | 1.2 | -25.0*
CCOC(=O)C1CCCN(Cc2cccc(Oc3ccccc3)c2)C1 (stereo not drawn) | -0.8 | -0.5 | -7.6 | 0.7 | 5.5 | -23.6
COc1cc(/C=C/C(=O)OCC(=O)NCCCc2ccccc2)cc(OC)c1OC | 1.3 | 4.0 | 2.1 | -0.4 | 12.8 | -18.4*
C[C@H](CO)N1C[C@H](C)[C@@H](CN(C)Cc2ccc(Cl)c(Cl)c2)Oc2c(NC(=O)c3nc4ccccc4s3)cccc2C1=O | -0.3 | · | · | · | · | 6.5
C[C@H]1CN([C@@H](C)CO)C(=O)c2cc(NS(=O)(=O)c3cccs3)ccc2O[C@H]1CN(C)C(=O)NC1CCCCC1 | -3.1 | · | · | · | · | 0.0
SMILES | Cneo AK release | MT1-MMP act inh | DAGLB inh | iPSC survival up | SKN-1 block | Ecoli rRNA inh
CCCNC(=O)N[C@H]1CC[C@@H](CC(=O)N2CCN(C)CC2)O[C@H]1CO | -2.5 | · | · | · | · | 0.0
Clc1ccc2nc(-c3ccc(Br)s3)cn2c1 | -3.7 | 7.8 | -3.0 | -3.1 | 70.2* | ·
COC(=O)[C@]1(Cc2ccccc2)N[C@H](CN(C)C(=O)Nc2ccccc2)[C@@H]2C(=O)N(C)C(=O)[C@@H]21 | -0.3 | 2.9 | -0.4 | 28.5* | 6.2 | 2.6
CCC1CCCCN1C(=O)c1cc(COc2ccc3ncccc3c2)on1 (stereo not drawn) | · | -9.6 | 0.5 | 0.8 | 2.1 | -30.1*
Cn1nccc1NC(=O)Nc1ccc(Cl)cc1 | · | 2.1 | -2.8 | -1.0 | -12.5 | -35.2*
C(#Cc1ccc2c(c1)COc1c3ccccc3nn1-2)c1ccccc1 | -1.2 | -12.3 | -6.4 | -2.3 | 37.5* | -5.1
C[C@@H]1CN([C@H](C)CO)C(=O)c2cc(-c3ccc(F)cc3)cnc2O[C@H]1CN(C)C(=O)c1ccncc1 | · | · | · | · | · | 1.2
N#CC1=C(N)Oc2cc3c(cc2C1c1ccc(Cl)cc1)OCO3 (stereo not drawn) | 3.5 | -19.4 | 0.7 | -2.0 | 11.2 | -23.4*
COc1ccc(C(C(=O)NC2CCCCC2)N(Cc2cccs2)C(=O)Cc2c[nH]c3ccccc23)cc1 (stereo not drawn) | -0.3 | -7.5 | 1.5 | -0.2 | 39.5* | ·
CC1=C(C(=O)OC2CCCCCCC2)C(c2ccc(O)cc2)NC(=O)N1 (stereo not drawn) | 7.6 | 2.6 | 5.1 | 0.3 | 2.6 | -43.1*
COc1ccc(CN(C)C[C@@H]2OCCCC[C@H](C)Oc3ccc(NC(=O)c4ccccc4)cc3C(=O)N([C@H](C)CO)C[C@@H]2C)cc1 | -8.2 | · | · | · | · | -1.1
CO[C@@H]1CN(C)C(=O)c2ccc(NC(C)=O)cc2OC[C@H](C)N(C(=O)c2ccccc2)C[C@@H]1C | · | · | · | · | · | -0.2
C[C@@H]1CN([C@@H](C)CO)C(=O)Cc2cc(NC(=O)c3ccncc3)ccc2O[C@H]1CN(C)Cc1ccncc1 | 100.0* | · | · | · | · | 1.1
Cc1ccc(S(=O)(=O)Nc2ccc3c(c2)C(=O)N([C@H](C)CO)C[C@H](C)[C@H](CN(C)C(=O)Nc2ccccc2)OCCCC[C@H](C)O3)cc1 | -1.2 | · | · | · | · | -0.4
CCCNC(=O)C[C@@H]1CC[C@H]2[C@@H](COC[C@@H](O)CN2C(=O)Nc2c(C)noc2C)O1 | -3.1 | · | · | · | · | 1.3
Cc1nc(C)c(-c2ccn(S(=O)(=O)c3ccc(Cl)cc3)n2)o1 | · | -0.9 | -4.3 | -0.4 | -9.7 | -19.1*
CN(C)Cc1c(O)ccc2c(=O)c(-c3ccccc3)c(C(F)(F)F)oc12 | 1.7 | -0.7 | -1.1 | 1.5 | 4.9 | -32.0*
Clc1cccc(/C=N/N2CCN(Cc3ccccc3)CC2)c1 | -7.7 | 10.0 | -21.4 | 0.8 | 44.1* | -31.4
CO[C@@H]1CN(C)C(=O)c2ccc(NC(C)=O)cc2OC[C@H](C)N(C(=O)CN2CCOCC2)C[C@H]1C | 3.9 | · | · | · | · | -0.1
CCN(c1ccc(OC)cc1)S(=O)(=O)c1ccc2c(c1)NC(=O)CS2 | -14.7 | -5.7 | 1.1 | -0.2 | -20.1 | -27.2*
